# Screening results (PubChem)
# IDE cell activ: boosts human insulin-degrading enzyme activity in HEK cells; P14735; FAbeta-B cleavage, fluorescence polarization; 0% vehicle, 100% cell-free pure enzyme wells; activation, % at 5.96 µM; 340,000 tested, 0.073% active;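 active = activation above the mean of all tested compounds plus 3 SD, set per screening campaign, cut at about 17% in these data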
# Rpn11 block: blocks the human proteasome subunit Rpn11; O00487; human 26S proteasome, Ub4-pepOG fluorescence polarization; 20S core pre-blocked with epoxomicin; calls only at 20 µM; 360,000 tested, 0.59% active; AID 588493;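 active = inhibition at 20 µM, scaled to each plate's controls, above about 33%, limit read from the data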
# Target sequence (O00487 whole entry, looked up): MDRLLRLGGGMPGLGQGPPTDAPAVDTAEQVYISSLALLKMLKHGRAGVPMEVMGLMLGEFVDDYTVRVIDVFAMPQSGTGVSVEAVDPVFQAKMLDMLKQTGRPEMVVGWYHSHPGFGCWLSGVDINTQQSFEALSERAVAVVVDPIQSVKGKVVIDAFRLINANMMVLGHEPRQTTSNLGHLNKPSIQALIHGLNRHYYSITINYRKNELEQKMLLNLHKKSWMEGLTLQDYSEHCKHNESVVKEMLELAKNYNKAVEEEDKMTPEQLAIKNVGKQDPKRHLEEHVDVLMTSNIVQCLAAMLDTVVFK
# TPT1 inh: blocks Candida albicans tRNA 2'-phosphotransferase | recombinant caTPT1, FP RNA substrate dephosphorylation | AID 1962 | inhibition, % at 5 µM | 300,000 tested, 0.81% active;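 active = inhibition above the mean of all tested compounds plus 3 SD, set per screening campaign, cut at about 24% in these data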;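 also: plate controls were DMSO alone for no effect and ferristatin control at 100 nM for full effect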
# CSN inh: CSN deneddylation inhibition | inhibition, % at 12.5 µM | 360,000 tested, 0.38% active | Purified CSN, SCF-Nedd8-OG deneddylation, fluorescence polarization | AID 651999;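 active = pattern-corrected inhibition above about 35%, with an unprinted fluorescence ratio check between 0.5 and 1.5, limit read from the data, passing the limit was not always enough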;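 also: 0% = enzyme with substrate and 100% = substrate without enzyme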
# Target sequence (Q92905 whole entry, looked up, one chain of several): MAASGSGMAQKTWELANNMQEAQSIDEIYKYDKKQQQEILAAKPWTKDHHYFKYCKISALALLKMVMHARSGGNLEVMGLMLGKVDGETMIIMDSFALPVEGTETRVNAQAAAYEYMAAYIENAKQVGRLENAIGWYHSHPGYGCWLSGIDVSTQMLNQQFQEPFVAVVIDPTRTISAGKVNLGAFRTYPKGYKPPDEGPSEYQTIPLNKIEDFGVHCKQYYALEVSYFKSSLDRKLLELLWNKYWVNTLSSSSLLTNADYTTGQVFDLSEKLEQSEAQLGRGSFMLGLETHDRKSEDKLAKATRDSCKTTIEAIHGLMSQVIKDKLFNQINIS
#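 Material: human Csn5 produced in HEK293T cells; Input: enzyme 0.24 nM; Reagent: SCFSkp2-Nedd8OG substrate at 10 nM final; Dosing: 12.5 µM compound; Incubation: 90 min reaction at room temperature; Detection: fluorescence polarization of the substrate; Evaluation: % inhibition of substrate cleavage by Csn5; Control set: substrate-only high control, full reaction low control.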
# HNF4A DNA FP: change in binding of human HNF4 alpha to DNA. activity change, % at 10 µM. 360,000 tested, 0.3% active. AID 1224865. HNF4a-FITC DNA binding, fluorescence polarization, 1 h; in the data active = activity change above about 30%, passing the limit was not always enough
# IDE inh: cellular human IDE inhibition; inhibition, % at 5.59 µM; P14735; 320,000 tested, 0.41% active; AID 434962; HEK cells, FAbetaB cleavage, fluorescence polarization;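 active = percent inhibition above the average of all tested compounds plus 3 SD, set per screening campaign, cut at about 16% in these data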;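 also: IDE supplied by intact live HEK cells; FP after avidin binding of uncleaved biotin substrate so inhibition keeps polarization high; 0% = DMSO wells and 100% = 60 µM reference IDE inhibitor Ii1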
# IDE inh confirm: confirmation of human insulin-degrading enzyme inhibitors in cells; AID 435028; inhibition, % at 5.59 µM; HEK cells, FAbetaB cleavage, fluorescence polarization; 1,200 tested, 51% active; shares compounds with IDE inh;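 active = mean inhibition across triplicate wells above the cutoff set by the earlier primary insulin-degrading enzyme screen, cut at about 16% in these data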;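 also: 0% = DMSO wells and 100% = 60 µM reference IDE inhibitor Ii1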
# HEK293 tox: counter-screen for IDE inhibitors: cytotoxicity in HEK cells. HEK293 cytotoxicity, ATP luminescence. 1,200 tested, 28% active. inhibition, % at 5.59 µM. shares compounds with IDE inh; in the data active = inhibition above about 22%;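 also: 0% = vehicle wells and 100% = reference cytotoxic drug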
# FP fluor counter: fluorescent artifact in IDE inhibitor FP assay | shares compounds with IDE inh | FP counterscreen for fluorescent artifacts, IDE probe project | 30 tested, under 10 active | IC50, µM | AID 588718; call rule not given here
# Active calls of the source: *; i = inactive; . = no result shown. Rows were chosen to be rich in hits. Some 1.7% of all compounds tested hit in one or more screens of this group.
SMILES,IDE cell activ,Rpn11 block,TPT1 inh,CSN inh,HNF4A DNA FP,IDE inh,IDE inh confirm,HEK293 tox,others
Cc1c(NC(=O)c2cc3c(s2)-c2ccccc2OC3)cccc1[N+](=O)[O-],-9.1,i,-2.0,-1.9,-1.8,26.7*,2.4,39.2*,
COC(=O)c1ccc(NC(=S)Nc2ccccc2)cc1,2.1,i,-2.4,-0.8,-2.7,3.7,.,.,
CN(C)CCCN1C(=O)c2cccc3cccc(c23)C1=O,-0.8,i,-3.8,4.0,-2.6,-5.6,.,.,
CCOC(=O)N1CCN(c2ncnc3c2[nH]c2ccc(F)cc23)CC1,-54.3,i,1.5,-4.1,4.9,61.9*,52.3*,58.5*,
N#Cc1ccc(OCC(=O)NCCN2CCOCC2)cc1,-1.6,i,.,3.0,-1.5,-0.9,.,.,
COc1cc(C(=O)OCC(=O)Nc2ccc3c(c2)OC(F)(F)O3)ccc1OCc1c(C)noc1C,0.9,i,0.4,3.0,0.0,16.9*,3.1,6.7,
Cn1c(N/N=C/c2c[nH]c3ccccc23)nc2ccccc21,-9.1,i,-0.4,2.6,-3.5,29.2*,-0.2,62.7*,
CN(C)/N=C/C=C1\CC/C(=C\c2ccc(F)c(F)c2)C1=O,2.2,i,17.4,21.6,15.2,2.9,.,.,
Cc1cccc(NC(=O)c2ccc(N(C)C3CCCCC3)c([N+](=O)[O-])c2)n1,6.1,i,-2.1,-2.1,-1.1,2.8,.,.,
O=C(c1ccco1)N1CCN(c2ccnc3cc(Cl)ccc23)CC1,-17.1,i,2.3,2.2,-2.1,26.3*,17.6*,13.5,
COc1cc2c3c([nH]c2cc1F)C(=O)NCC3,-2.4,i,-2.9,-2.0,5.7,4.8,.,.,
COc1cccc(Nc2ncc(C(=O)O)c3ccccc23)c1,5.0,i,0.0,1.0,-0.7,3.4,.,.,
Cc1oc(-c2ccccc2F)nc1CS(=O)(=O)CC(=O)NCc1ccccc1Cl,2.4,i,-1.8,2.9,-0.1,-2.6,.,.,
O=c1ccc2c(ccc3ncccc32)o1,.,i,.,0.9,-4.2,.,.,.,
S=c1nccc(-c2ccc3c(c2)CCO3)[nH]1,-23.2,i,-0.8,1.9,-2.4,30.3*,5.6,14.2,
Cc1ccc(NC(=O)Nc2cccnc2)cc1NC(=O)Nc1cccnc1,-1.6,i,0.7,-0.6,1.8,1.4,.,.,
CCOC(=O)N1CCN(c2ncnc3c2[nH]c2ccc(OC)cc23)CC1,-11.5,i,0.8,-4.1,0.2,41.1*,26.2*,10.8,
O=C(NCC1CCCO1)c1ccc(F)c2ccccc12 (configuration not stated),3.1,i,-1.0,0.8,5.1,-0.5,.,.,
CCCCNc1c2c3c(cccc3n(C)c1=O)C(=O)c1ccccc1-2,29.7*,i,-7.7,-71.6,-89.6,103.2*,25.9*,31.5*,
COc1ccc2nc3sc(C(=O)NCCCN4CCc5ccccc5C4)cc3cc2c1,-7.5,i,-3.1,7.3,-0.1,19.7*,3.4,11.5,
CCOc1ccc(-c2nc3n(c(=O)c2C#N)CCS3)cc1,0.4,i,0.9,5.2,3.0,-1.0,.,.,
Cc1[nH]n(-c2ccccc2)c(=O)c1C=Nc1ccc(S(=O)(=O)N=C(N)N)cc1,2.6,i,0.6,1.2,-2.8,7.8,.,.,
COc1ccc(C2CC(c3cccs3)=NN2C(=O)CSc2nc(=O)n3ccccc3n2)cc1 (configuration not stated),-3.5,i,-2.1,-4.6,-0.4,16.8*,-1.0,17.1,
O=C(NC1CCCCC1)C12CC3CC(CC(Cl)(C3)C1)C2,1.3,i,0.3,-4.2,0.6,-0.3,.,.,
CCOc1ccc2[nH]c3c(N4CCN(C(=O)c5ccco5)CC4)ncnc3c2c1,.,i,-2.1,3.5,-0.4,40.2*,16.1*,12.7,FP fluor counter=>54.7
SMILES,IDE cell activ,Rpn11 block,TPT1 inh,CSN inh,HNF4A DNA FP,IDE inh,IDE inh confirm,HEK293 tox,others
Cc1cccc(Cn2c(=O)n(CCCC(=O)NCc3ccco3)c(=O)c3ccccc32)c1,2.3,i,-0.2,2.1,1.4,4.8,.,.,
Cc1cccc(N2C(=O)c3cccc4c(N(C)CCO)ccc(c34)C2=O)c1,-72.2,i,-28.8,-71.3,-78.1,79.3*,109.8*,13.4,
COc1cc(C(=O)N2CCN(C(=O)C3COc4ccccc4O3)CC2)cc(OC)c1OC (configuration not stated),-14.5,i,-1.5,1.4,5.0,23.0*,15.5,8.8,
O=C(Nc1ccc(C(F)(F)F)cc1Cl)c1ccc(Cn2cc(Br)cn2)o1,-12.3,i,1.0,-0.2,3.1,16.7*,11.1,11.5,
O=Cc1ccccc1-n1cccn1,2.5,i,-1.1,-2.2,-1.7,2.2,.,.,
COc1ccc(F)cc1C(=O)C1CCCN(Cc2cccn2-c2cccnc2)C1 (configuration not stated),-3.8,i,2.0,7.0,-1.6,-7.2,.,.,
CCC(=O)NC(c1ccc(C)cc1)c1cc([N+](=O)[O-])c2cccnc2c1O (configuration not stated),6.1,i,-0.5,-7.9,-5.1,33.5*,0.7,39.1*,
CC(=O)N1CC2(CC(=O)OC(C)C)CN(C(C)=O)CC(CC(=O)OC(C)C)(C1)C2=O,2.2,i,.,-0.8,-0.7,.,.,.,
CC(c1nccs1)N(C)C(=O)CCc1nnc(-c2ccc(-c3ccccc3)cc2)o1 (configuration not stated),-16.4,i,1.7,1.1,-4.1,24.8*,3.6,17.0,
CC(Sc1nnc(Cc2ccccc2)o1)C(=O)NC1(C#N)CCCCC1 (configuration not stated),4.4,i,.,-3.0,-2.5,-2.2,.,.,
CC(NC(=O)C1CCN(C(=O)c2ccc(F)cc2)CC1)c1ccc(S(N)(=O)=O)cc1 (configuration not stated),-1.5,i,.,1.9,5.0,6.2,.,.,
Cc1cccc(N/C(N)=N/c2nc(CSc3ccc(Cl)cc3)cc(=O)[nH]2)c1,.,.,-0.8,.,.,-2.8,.,.,
COc1ccc(-n2sc3ccc(F)cc3c2=O)cc1,-22.9,i,.,-3.1,4.4,57.9*,34.5*,80.9*,
CC(=O)Nc1ccc2c(O)cc(S(=O)(=O)O)cc2c1,4.2,i,.,0.1,-14.7,.,.,.,
CN(C)c1ccc(/C=N/O)cc1,7.0,i,2.4,2.2,2.8,-1.2,.,.,
C[C@H]1COC(=O)[C@H](Cc2ccc(F)cc2)C/C=C\C[C@@H](CC(=O)NCCO)C(=O)N1,-1.0,i,.,4.4,0.9,2.0,.,.,
CC(=O)c1c(C)[nH]c(C(=O)Nc2ccc(Cl)c(S(=O)(=O)N(C)C)c2)c1C,-1.0,i,0.8,-0.9,1.3,1.5,.,.,
